# Compound activity deposited in PubChem by Broad Institute.
# A selection: hits, their analogues and other compounds. The true share with any hit is near 2.6%.
# RAD52 inh: inhibitors of human RAD52 DNA annealing | P43351 | recombinant RAD52 DNA annealing, FRET fluorescence | inhibition, % at 18.7 µM | 360,000 compounds, 0.46% hits | AID 651710;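 active = every replicate showing at least 50% inhibition; inconclusive = mean inhibition at least 50% but not in every replicate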
# GSIS activator: GLuc luminescence reporter in INS-1E cells, primary screen for activators of glucose-dependent secretion of insulin | INS-1E GLuc reporter insulin secretion, 2-3 h | 370,000 compounds, 0.61% hits | AID 743287 | activation, % at 16.6 µM;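 active = lowest replicate activation of at least 40%, so every replicate reaches that level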
# Ecoli rRNA inh: inhibits bacterial ribosomal RNA function over humanized ribosomes. 350,000 compounds, 1.6% hits. E. coli WT GFP vs humanized-ribosome RFP mutants, fluorescence, 24 h; stronger effect = lower value; DMSO median 0, no signal -100. GFP signal change (wild-type ribosome), % (no concentration beside the values);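 active = significant combined selectivity score with lowered wild-type GFP, culture density cut under 30%, mutant RFP and density less affected; inactive = any of these conditions unmet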
# RAD54 branch: blocks human RAD54 Holliday junction branch migration; Q92698; FAM/BHQ fluorescence; inhibition, % at 10.4 µM; 360,000 compounds, 0.14% hits; AID 602329;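 active = mean normalized replicate activity at least 40 and at least half of replicates scoring 40 or more; inconclusive = only one of the two criteria met; inactive = mean below 40 and under half of replicates reaching 40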;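 note: inhibitors cause a drop in the FAM fluorescence signal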
# MLL AF4-AF9 inh: inhibitors of human MLL-AF4/AF9 interaction. AlphaScreen, biotin-AF4 peptide binding to FLAG-AF9. inhibition, % at 10 µM. 350,000 compounds, 0.47% hits;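 active = every replicate reaching a set inhibition limit, whatever the replicate mean, cut at about 25% in these data; inconclusive = mean inhibition reaches that limit but some replicates miss it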
# E-selectin induc: E-selectin induction on HUVECs; P16581; HUVEC E-selectin immunofluorescence imaging; normalized: neutral wells 0, TNF-alpha wells 100; activation, % at 7.58 µM; 260,000 compounds, 0.37% hits;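 active = mean E-selectin-positive cell signal at least 10% of the positive control, reached in at least 60% of replicates, without over 20% cell loss; inconclusive = no rule given, readout overlaps actives, possibly toxicity-flagged; inactive = the rest, including those meeting only one limit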
# Target sequence (P16581 whole entry, looked up): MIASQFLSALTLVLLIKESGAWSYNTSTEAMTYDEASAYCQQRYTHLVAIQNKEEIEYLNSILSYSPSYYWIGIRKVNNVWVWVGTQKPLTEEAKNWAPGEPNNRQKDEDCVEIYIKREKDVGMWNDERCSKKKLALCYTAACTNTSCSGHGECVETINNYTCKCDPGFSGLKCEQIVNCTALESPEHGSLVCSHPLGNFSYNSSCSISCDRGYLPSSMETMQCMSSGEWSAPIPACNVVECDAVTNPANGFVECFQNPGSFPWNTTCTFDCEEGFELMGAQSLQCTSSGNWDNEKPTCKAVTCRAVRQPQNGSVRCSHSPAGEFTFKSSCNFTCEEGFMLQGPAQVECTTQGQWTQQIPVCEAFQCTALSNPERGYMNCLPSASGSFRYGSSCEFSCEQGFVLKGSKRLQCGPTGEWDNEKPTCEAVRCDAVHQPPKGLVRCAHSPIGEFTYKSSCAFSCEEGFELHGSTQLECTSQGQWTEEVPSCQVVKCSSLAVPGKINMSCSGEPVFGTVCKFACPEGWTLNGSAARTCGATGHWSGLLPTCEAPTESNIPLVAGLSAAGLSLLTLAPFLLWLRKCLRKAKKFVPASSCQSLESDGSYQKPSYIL
#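 System: HUVEC / Compound: single concentration / Signal: immunofluorescence imaging / Read-out: percent E-selectin-positive cells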
# Hits are given with their value; 0 = inactive; ? = inconclusive; - = no result shown; ! = a repeat was not active.
SMILES,RAD52 inh,GSIS activator,Ecoli rRNA inh,RAD54 branch,MLL AF4-AF9 inh,E-selectin induc
O=C(c1cccnc1)N1CC(=O)N2[C@H](C1)[C@H](c1ccc(-c3cccnc3)cc1)[C@@H]2CO,0,0,0,-,32,0
COc1ccccc1-c1ccc2c(c1)[C@@H]1[C@@H](CCN1S(=O)(=O)c1cn(C)cn1)[C@@H](CO)N2,0,0,0,0,0,0
CCOc1cc(N2CCOCC2)c(OCC)cc1NC(=O)C(C)Oc1ccccc1 (centres undefined),0,0,0,0,29,0
CS(=O)(=O)N(Cc1ccc(Cl)cc1)c1ccc(C(=O)NCCC2=CCCCC2)cc1,-,80,-,0,-,-
COc1ccc(-c2ccc(C3[C@H]4CNC[C@@H]3N4C(=O)Nc3cccc(OC)c3)cc2)cc1 (some centres undefined),66.6!,0,0,-,0,0
Cn1cc(/C=C2\SC(=O)N(c3ccccc3)C2=O)c2ccccc21,-,0,-,0,-,-
COc1ccc2c3c([nH]c2c1)[C@@H](CO)N(C(=O)CN(C)C)CC31CCN(Cc2ccccc2Cl)CC1,0,0,0,-,30.1,0
O=C(C[C@@H]1CC[C@H]2[C@@H](COC[C@@H](O)CN2S(=O)(=O)c2ccc(F)cc2)O1)NCC1CCCCC1,70,0,0,0,31,0
Cc1cccc(-c2ccc([C@H]3[C@H]4CN(C(=O)Cc5ccccn5)CC(=O)N4[C@H]3CO)cc2)c1,0,0,0,-,0,0
O=C(COC(=O)C1CCN(C(=O)c2ccc(Cl)cc2)CC1)Nc1ccccc1F,0,0,-17.1,0,0,-
COC(=O)C1=C(C)N(Cc2cccc(C(F)(F)F)c2)C(=NCc2ccc(OC)cc2)NC1c1ccc(F)cc1 (centres undefined),0,285,0,-,-,0
COC(=O)C1=C(C)N(Cc2ccco2)C(=O)/C1=C\c1ccc(N(C)C)cc1,-,57.5,-,0,-,-
C[C@@H]1CCCCO[C@@H](CN(C)CC2CCCCC2)[C@H](C)CN([C@@H](C)CO)C(=O)c2cc(N(C)C)ccc2O1,0,0,0,0,36.8,0
O=C(O)c1ccccc1/C=N/NC(=S)NC1CCCCC1,0,75.5,0,0,0,0
CCCC#Cc1ccc2c(c1)O[C@@H](CN(C)C(C)=O)[C@@H](C)CN([C@H](C)CO)S2(=O)=O,0,0,0,0,0,0
COc1cccc(C2=NN(C(C)=O)C(c3cccs3)C2)c1 (centres undefined),0,0,0,0,0,0
O=C(COC(=O)C1CCC1)NC(=O)c1ccccc1,0,42,0,0,0,0
CSc1nc(N2CCOCC2)c2ccccc2n1,0,92,0,-,0,-
C[C@H](CO)N1C[C@H](C)[C@H](CN(C)Cc2ccc(Cl)c(Cl)c2)Oc2ccc(N(C)C)cc2C1=O,0,0,0,0,31.9,0
CCSc1nc2c([nH]1)c(=O)n(C)c(=S)n2C,0,0,0,0,0,-
COc1cccc(/C=C2\SC(=S)N(CC3CCCO3)C2=O)c1 (centres undefined),0,0,0,-,32,-
CCCc1c(C(=O)N/N=C/c2cccc3ccccc23)nnn1-c1nonc1N,0,0,0,0,0,-
CNC[C@H]1Oc2ccc(NS(=O)(=O)c3ccc(Cl)cc3)cc2CC(=O)N([C@@H](C)CO)C[C@@H]1C,0,0,0,0,0,0
Cc1c(C(=O)O)cccc1-n1c(C)cc(/C=C(/C#N)C(=O)NCc2ccccc2)c1C,0,0,0,-,0,83
Cc1cc(C(=O)Nc2cccc3c2O[C@H](CN(C)S(=O)(=O)c2ccccc2)[C@H](C)CN([C@H](C)CO)C3=O)n(C)n1,0,0,0,0,0,0
SMILES,RAD52 inh,GSIS activator,Ecoli rRNA inh,RAD54 branch,MLL AF4-AF9 inh,E-selectin induc
Clc1cccc(CN2CCC3CC2c2cc(N4CCCCC4)ccc23)c1 (centres undefined),0,0,0,0,25.9,0
Cc1ccc(S(=O)(=O)N(C)c2ccccc2)cc1,-,-,-,0,-,-
COc1ccc(CCNC(=O)C(=O)c2c[nH]c3ccccc23)cc1OC,0,0,0,0,0,0
C[C@@H]1CCCCO[C@@H](CN(C)C(=O)Nc2ccccc2)[C@H](C)CN([C@H](C)CO)C(=O)c2cc(NC(=O)Nc3ccc(C(F)(F)F)cc3)ccc2O1,0,0,0,-,0,0
CCNC(=O)C[C@H]1CC[C@H]2[C@@H](COc3ccc(NC(=O)c4cccc(C#N)c4)cc3C(=O)N2C)O1,-,0,0,-,-,-
CC(=O)n1cc(/C=N/NC(=O)c2ccc(Cl)cc2)c2ccccc21,0,0,0,0,0,-
C[C@H]1CN([C@@H](C)CO)C(=O)c2cc(NC(=O)Cn3cnnn3)ccc2O[C@H]1CN(C)C,0,0,0,0,0,-
COc1cc(OC)c(-c2nc3c[n+](CC(=O)c4ccccc4)ccc3n2C)cc1OC,-,-,-,0,-,-
O=c1[nH]c(=S)[nH]c2c1C(c1ccc(Br)cc1)c1c([nH]c(=S)[nH]c1=O)O2,0,0,0,56,0,0
CCC(=O)N1C[C@H]2[C@@H](c3ccccc31)[C@@H](CO)N2Cc1cc(F)ccc1F,0,0,0,0,0,0
CC(C)N1CCc2c(sc(NC(=O)c3ccc4ccccc4c3)c2C(N)=O)C1,0,0,0,0,0,0
COCC#Cc1ccc2c(c1)O[C@@H](CN(C)C(=O)C1CCC1)[C@H](C)CN([C@@H](C)CO)S2(=O)=O,0,0,0,0,0,0
Cc1ccc(OCc2ccc(C(=O)NN)o2)c([N+](=O)[O-])c1,0,0,0,-,0,0
COc1ccc(CN(CC2CCC(C(=O)O)CC2)C(=S)Nc2ccc(C)c(Cl)c2)cc1 (centres undefined),0,0,-33,0,0,-
COc1ccc(C2=NN(C(C)=O)C(c3cccs3)C2)cc1OC (centres undefined),0,76,0,0,0,-
CC=Cc1ccc2n(c1=O)C[C@@H]1[C@@H](CO)[C@H](C(=O)N[C@H](C)c3ccccc3)[C@H]2N1Cc1cccnc1 (mixture of isomers),0,0,0,0,0,0
Cc1noc(C)c1NC(=O)N(C)C[C@@H]1OCCCC[C@@H](C)Oc2ccc(NC(=O)Nc3ccc4c(c3)OCO4)cc2C(=O)N([C@H](C)CO)C[C@@H]1C,0,0,0,0,0,0
O=C(N/C(=C/c1ccc(Br)cc1)C(=O)N1CCCC1)c1ccccc1F,0,-,-,0,0,0
COc1ccc(CN(C)C[C@H]2OCCCC[C@H](C)Oc3ccc(NC(=O)Nc4ccc(C(F)(F)F)cc4)cc3C(=O)N([C@H](C)CO)C[C@@H]2C)cc1,52.9,0,0,0,0,0
CCC(=O)N1[C@@H]2CN(S(=O)(=O)c3ccccc3F)c3ccccc3[C@@H]2[C@@H]1CO,0,0,0,0,0,0
Cc1c(C)c2cc3c(C)coc3cc2oc1=O,0,0,0,0,0,0
CC1(C(=O)NCc2ccccc2)CN(S(C)(=O)=O)CC(=O)N1C1CC1 (centres undefined),0,65,-,-,-,0
CN(C)C(=O)C[C@@H]1CC[C@H]2[C@H](COc3ccc(NC(=O)C4CCC4)cc3C(=O)N2C)O1,0,0,0,-,0,0
CC1c2ccsc2CCN1S(=O)(=O)c1cccs1 (centres undefined),0,0,-29,-,0,0
CCCC#Cc1ccc2c(c1)O[C@H](CN(C)C(C)=O)[C@H](C)CN([C@@H](C)CO)S2(=O)=O,0,0,0,0,0,123
C[C@H]1CN([C@@H](C)CO)C(=O)CCCn2cc(nn2)CO[C@@H]1CN(C)C(=O)Nc1ccc(N2CCN(C)CC2)cc1,54.6!,0,0,0,0,0
